From ChEMBL document CHEMBL1127570, “Synthesis and anticonvulsant properties of new benzylpyridazine derivatives” (J Med Chem, 1994)

Key:
Mus musculus [1] = test: Tested for NMDLA induced seizures and protection against full generalized tonic seizures was recorded; Percentage of protection at 150 mg/kg per os.; assay type: functional; settings: for ED50: Mus musculus, po
Procedure, shortened: (§1)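 Compounds given 30 min before N-methyl-D,L-aspartate 345 mg/kg sc in mice. Protection against full generalized tonic seizures recorded. Chi-square with Yates correction.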

Mus musculus [2] = organism: Mus musculus; test: (§2) Anticonvulsant activity against bicuculline induced seizures in mice; assay type: functional
Procedure, shortened: (§3)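 Mice given compound 30 min before bicuculline 0.81 mg/kg iv (procedure after Heyer). Protection against clonic seizures recorded. Groups of 10 mice per dose; chi-square with Yates correction.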

Mus musculus [3] = test: Tested for the abolition of the hand leg tonic extensor component of the seizure induced by a 0.96 mg/kg sc injection of strychnine; assay type: functional; settings: route subcutaneous
Procedure, shortened: (§4)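 Mice tested 30 min after compound for abolition of the tonic extensor component from strychnine 0.96 mg/kg sc. Chi-square with Yates correction; ED50 by Litchfield–Wilcoxon.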

Mus musculus [4] = test: Yohimbine induced seizures by administrating sc and the compound which do not exhibit at least one clonic seizure within 60 min was recorded; Percentage of protection at 150 mg/kg per os.; assay type: functional; settings: route subcutaneous; for ED50: Mus musculus, sc, 1 h
Procedure, shortened: (§5)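 Compound given 30 min before yohimbine 45 mg/kg sc in mice. Animals without at least one clonic seizure within 60 min count as protected. Chi-square with Yates correction.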

Mus musculus [5] = test: Locomotor activity in maximal electroshock seizure+ indicates increase at 100 mg/kg; assay type: functional
Mus musculus [6] = organism: Mus musculus; test: Anticonvulsant activity in mice using the maximal electroshock seizure test.; assay type: functional
Procedure, shortened: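 Oral dosing of mice 30 min before maximal electroshock via corneal electrodes. Protection is abolition of the hind limb tonic extensor component.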

[7] = Central nervous system toxicity was performed by determining the median toxic dose in the rotarod test; assay type: organism-based; settings: mouse, in vivo
Procedure, shortened: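 Rotarod neurotoxicity in mice, oral dosing 30 min before assay. Failure to stay 3 min on a 3-cm wooden rod turning at 8 rpm counts as toxic.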

[8] = Protective index is the ratio between TD50 and ED50 values; assay type: functional
Procedure, shortened: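 Protective index is rotarod TD50 divided by ED50. Both come from oral dosing in mice 30 min before test and are calculated by Litchfield–Wilcoxon.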

Mus musculus [9] = test: Ability to prevent the tonic extensor component induced by 106.25 mg/kg sc of pentylenetetrazole; Percentage of protection at 100 mg/kg per os.; assay type: functional
Procedure, shortened: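 Mice dosed orally 30 min before pentylenetetrazole 106.25 mg/kg sc. Protection is block of the tonic extensor component. Groups of 10 mice per dose; chi-square with Yates correction; ED50 by Litchfield–Wilcoxon.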

Mus musculus [10] = test: Tested for NMDLA induced seizures and protection against full generalized tonic seizures was recorded; Percentage of protection at 30 mg/kg per os.; settings: po
Mus musculus [11] = test: Ability to prevent the tonic extensor component induced by 106.25 mg/kg sc of pentylenetetrazole; assay type: functional; settings: route subcutaneous
Mus musculus [12] = test: Yohimbine induced seizures by administrating sc and the compound which do not exhibit at least one clonic seizure within 60 min was recorded; assay type: functional; settings: 1 h
Procedure, shortened: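 Mice, 10 per dose, dosed 30 min before yohimbine 45 mg/kg sc. Animals with no clonic seizure within 60 min were counted as protected. ED50 by Litchfield–Wilcoxon; chi-square with Yates correction.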

Mus musculus [13] = organism: Mus musculus; test: as §2; assay type: functional; remark: listed apart in the source
Procedure, shortened: (§6)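 Mice, 10 per dose. Test drug given 30 min before bicuculline 0.81 mg/kg iv; protection against clonic seizures recorded. Line 2: single oral dose of 100 mg/kg, given as percentage of animals protected. ED50 by Litchfield–Wilcoxon; chi-square with Yates correction.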

Mus musculus [14] = test: Tested for the abolition of the hand leg tonic extensor component of the seizure induced by a 0.96 mg/kg sc injection of strychnine;Percentage of protection at 100 mg/kg per os.; assay type: functional; procedure, shortened: as §4
Mus musculus [15] = test: (§7) Anticonvulsant activity against bicuculline induced seizures in mice; Percentage of protection at 100 mg/kg per os.; assay type: functional; procedure, shortened: as §3
Mus musculus [16] = test: Locomotor activity in maximal electroshock seizure. - indicates decrease at 100 mg/kg; assay type: functional
Mus musculus [17] = test: Tested for the abolition of the hand leg tonic extensor component of the seizure induced by a 0.96 mg/kg sc injection of strychnine; Percentage of protection at 100 mg/kg per os.; assay type: functional
Procedure, shortened: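 Oral dose of 100 mg/kg in mice, 10 per dose, given 30 min before strychnine 0.96 mg/kg sc. Protection means abolition of the hind leg tonic extensor component, given as percentage of animals protected. Chi-square with Yates correction.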

Mus musculus [18] = test: Anticonvulsant activity was measured using the maximal electroshock seizure test in mice. protection percentage at 100 mg/kg; assay type: functional; settings: for % protection at 100 mg/kg: Mus musculus
Mus musculus [19] = test: Tested for NMDLA induced seizures and protection against full generalized tonic seizures was recorded; Percentage of protection at 100 mg/kg per os.; assay type: functional; settings: po; procedure, shortened: as §1
Mus musculus [20] = organism: Mus musculus; test: Tested for NMDLA induced seizures and protection against full generalized tonic seizures was recorded; assay type: functional
Procedure, shortened: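 NMDLA (N-methyl-D,L-aspartate) 345 mg/kg sc injected 30 min after test drug in mice, 10 per dose; protection against full generalized tonic seizures recorded. ED50 by Litchfield–Wilcoxon; chi-square with Yates correction.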

Mus musculus [21] = test: yohimbine induced seizures by administrating sc and the compound which do not exhibit at least one clonic seizure within 60 min was recorded; Percentage of protection at 100 mg/kg per os.; assay type: functional; settings: 1 h, route subcutaneous; procedure, shortened: as §5
Mus musculus [22] = test: as §7; assay type: functional; procedure, shortened: as §6; remark: listed apart in the source

Compound	Locomotor activity (Mus musculus [5]) [%]	ED50 (Mus musculus [6]) [mg/kg]	TD50 [7] [mg/kg]	PI [8]	Locomotor activity (Mus musculus [16]) [%]	further results
Cc1nn2c(N)nnc2cc1Cc1ccccc1	11	22	> 800	36.4		ED50 (Mus musculus [1]): 14 mg/kg; ED50 (Mus musculus [2]): 94 mg/kg; ED50 (Mus musculus [3]): 35 mg/kg; ED50 (Mus musculus [4]): 20 mg/kg; pct protection (Mus musculus [9]): 20%
Cc1nn2c(C)nnc2cc1Cc1ccccc1	47	26				
CN1C(=O)CN=C(c2ccccc2)c2cc(Cl)ccc21 [DIAZEPAM]		4	2.8	0.7		ED50 (Mus musculus [10]): 30 mg/kg; ED50 (Mus musculus [11]): 0.5 mg/kg; ED50 (Mus musculus [3]): 1.1 mg/kg; ED50 (Mus musculus [12]): 2.3 mg/kg; ED50 (Mus musculus [13]): 0.39 mg/kg
O=C1NC(=O)C(c2ccccc2)(c2ccccc2)N1 [PHENYTOIN]		4	30.5	7.6	-16	percent protection (Mus musculus [1]): 0%; percent protection (Mus musculus [14]): 0%; ED50 (Mus musculus [4]): 10 mg/kg; percent protection (Mus musculus [15]): 0%; percent protection (Mus musculus [9]): 0%
CCCC(CCC)C(=O)[O-].[Na+] [VALPROATE SODIUM]		112	208	1.9	-5	percent protection (Mus musculus [1]): 0%; percent protection (Mus musculus [17]): 0%; ED50 (Mus musculus [4]): 10 mg/kg; pct protection (Mus musculus [9]): 20%
Cc1ccc(Cc2cc3nnc(N)n3nc2C)cc1		22.5			-8	
Cc1nn2c(N)nnc2cc1Cc1ccc(F)cc1		43			-15	
Cc1nnc(NNC(=O)Nc2ccccc2)cc1Cc1ccccc1Cl					-3	% protection at 100 mg/kg (Mus musculus [18]): 33%
Cc1nn2cc(-c3ccccc3)nc2cc1Cc1ccccc1	12	105				
Cc1nn2c(NC(=O)c3ccccc3)nnc2cc1Cc1ccccc1	7	35				
Cc1nnc(NC(N)=O)cc1Cc1ccccc1		10.2	140	13.7	-5	ED50 (Mus musculus [1]): 12.5 mg/kg; ED50 (Mus musculus [2]): 111 mg/kg; ED50 (Mus musculus [3]): 28 mg/kg; ED50 (Mus musculus [4]): 10 mg/kg; pct protection (Mus musculus [9]): 20%
Cc1nn2cnnc2cc1Cc1ccccc1Cl	5	6				
Cc1nn2c(C)nnc2cc1Cc1ccccc1Cl		30.5			-1	
Cc1nnc(NNC(=O)c2ccccc2)cc1Cc1ccccc1					-62	% protection at 100 mg/kg (Mus musculus [18]): 17%
Cc1nnc(NNC(=O)N(c2ccccc2)c2ccccc2)cc1Cc1ccccc1	9					% protection at 100 mg/kg (Mus musculus [18]): 15%
Cc1nnc(NNC(=O)Nc2ccccc2)cc1Cc1ccccc1						percent protection (Mus musculus [18]): 0%
Cc1nn2cnnc2cc1Cc1ccccc1	8	9.5	170	17.9		ED50 (Mus musculus [1]): 25 mg/kg; ED50 (Mus musculus [2]): 63 mg/kg; ED50 (Mus musculus [3]): 85 mg/kg; percent protection (Mus musculus [4]): 0%; pct protection (Mus musculus [9]): 20%
Cc1nn2cnnc2cc1Cc1c(Cl)cccc1Cl	13	6.2	88	14.2		pct protection (Mus musculus [19]): 12.5%; ED50 (Mus musculus [11]): 70 mg/kg; ED50 (Mus musculus [2]): 125 mg/kg; ED50 (Mus musculus [3]): 39.5 mg/kg; ED50 (Mus musculus [12]): 150 mg/kg
CCC1(c2ccccc2)C(=O)NC(=O)NC1=O [PHENOBARBITAL]	33	4.6	33	7.2		ED50 (Mus musculus [20]): 30 mg/kg; ED50 (Mus musculus [11]): 15 mg/kg; percent protection (Mus musculus [17]): 0%; ED50 (Mus musculus [12]): 17 mg/kg; ED50 (Mus musculus [13]): 20 mg/kg
Cc1nn2c(N)nnc2cc1Cc1c(Cl)cccc1Cl	16	9.2	410	44.5		ED50 (Mus musculus [1]): 14 mg/kg; ED50 (Mus musculus [11]): 76 mg/kg; ED50 (Mus musculus [2]): 93 mg/kg; ED50 (Mus musculus [3]): 34.5 mg/kg; ED50 (Mus musculus [12]): 76 mg/kg
Cc1nn2c(N)nnc2cc1Cc1ccccc1Cl		17.4			-7	
Cc1nnc(NNC(=O)C(C)C)cc1Cc1ccccc1					-67	percent protection (Mus musculus [18]): 0%
NC(=O)N1c2ccccc2C=Cc2ccccc21 [CARBAMAZEPINE]	7	5.5	40	7.3		ED50 (Mus musculus [1]): 20 mg/kg; ED50 (Mus musculus [11]): 17.5 mg/kg; ED50 (Mus musculus [21]): 10 mg/kg; percent protection (Mus musculus [22]): 0%; ED50 (Mus musculus [3]): 8.5 mg/kg
Cc1nn2c(-c3ccccc3)nnc2cc1Cc1ccccc1	2	108				
Cc1nnc(NNC(=O)C(C)C)cc1Cc1ccccc1Cl					-57	% protection at 100 mg/kg (Mus musculus [18]): 17%
